From ChEMBL document CHEMBL1138718, “CVT-4325: a potent fatty acid oxidation inhibitor with favorable oral bioavailability” (Bioorg Med Chem Lett, 2004)

Legend:
[1] = Half life in rats after 1 mg/kg intravenous dose; details: rat, in vivo
[2] = Plasma clearance in rats after 1 mg/kg intravenous dose; details: rat; for clearance: plasma
[3] = Area under curve for the compound was determined in rats after 2 mg/kg oral dose; assay type: ADME, organism-based; parameters: dose 2 mg/kg, route oral; details: rat, in vivo
[4] = Oral bioavailability in rat (dose 2 mg/kg); assay type: ADME, organism-based; details: in vivo
[5] = Metabolic stability as percent of drug remaining after incubation with human liver S9 for 30 min was determined; assay type: ADME, subcellular, Liver S9 fraction; details: for remaining at 0.5 h: liver S9, read-out: Activity
Method in brief: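 Incubation with human liver S9 (2 mg/mL) plus NADPH for 30 min, read as percent parent remaining. A standard was run in every assay, and data were accepted only if the standard fell within ±5% of its historical mean.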

[6] = Bioavailability in dog after 5 mg/kg oral dose; assay type: ADME, organism-based, Canis lupus familiaris; details: in vivo
[7] = Half life in dog after 1 mg/kg intravenous dose; details: in vivo
[8] = Area under curve for the compound was determined in dog after 5 mg/kg oral dose; assay type: ADME, organism-based, Canis lupus familiaris; parameters: dose 5 mg/kg, route oral; details: in vivo
[9] = Plasma clearance in dog after 1 mg/kg intravenous dose; details: in vivo
[10] = Half life in dog after 1 mg/kg intravenous dose; details: in vivo; remark: listed apart in the source
[11] = Bioavailability in dog after 4 mg/kg oral dose; assay type: ADME, organism-based, Canis lupus familiaris; details: in vivo
[12] = Area under curve for the compound was determined in dog after 4 mg/kg oral dose; assay type: ADME, organism-based, Canis lupus familiaris; parameters: dose 4 mg/kg, route oral; details: in vivo
[13] = Plasma clearance in dog after 1 mg/kg intravenous dose; details: in vivo; remark: listed apart in the source

Row | Structure (SMILES) | remaining at 0.5 h [5] [%] | further results
1 | Cc1nc2cc(OC[C@H](O)CN3CCN(CC(=O)Nc4c(C)cccc4C)CC3)ccc2s1 | – | half-life [1]: 1.4 h; Plasma clearance ([2]; in vivo): 54.5 mL/min/kg; AUC [3]: 30.5 ng·h/mL; F [4]: 19%
2 | Cc1nc2cc(OC[C@H](O)CN3CCN(Cc4noc(-c5ccc(Cl)cc5)n4)CC3)ccc2s1 | 48 | –
3 | Cc1nc2cc(OC[C@H](O)CN3CCN(Cc4csc(-c5ccc(C(F)(F)F)cc5)n4)CC3)ccc2s1 | 40 | –
4 | Cc1nc2cc(OC[C@H](O)CN3CCN(Cc4noc(-c5ccc(Cl)cc5Cl)n4)CC3)ccc2s1 | 33 | –
5 | Cc1nc2cc(OC[C@H](O)CN3CCN(Cc4nnc(-c5ccc(C(C)(C)C)cc5)o4)CC3)ccc2s1 | 25 | –
6 | Cc1nc2cc(OC[C@H](O)CN3CCN(Cc4nc(-c5ccc(C(F)(F)F)cc5)sc4C)CC3)ccc2s1 | 40 | –
7 | Cc1nc2cc(OC[C@H](O)CN3CCN(Cc4nc(-c5ccc(Cl)c(Cl)c5)no4)CC3)ccc2s1 | 36 | –
8 | Cc1nc2cc(OC[C@H](O)CN3CCN(Cc4noc(-c5cccc(F)c5)n4)CC3)ccc2s1 | 42 | –
9 | Cc1nc2cc(OC[C@H](O)CN3CCN(Cc4noc(-c5ccc(C(C)C)cc5)n4)CC3)ccc2s1 | 31 | –
10 | COc1ccc(-c2nc(CN3CCN(C[C@@H](O)COc4ccc5sc(C)nc5c4)CC3)no2)cc1 | 39 | –
11 | Cc1nc2cc(OC[C@H](O)CN3CCN(Cc4noc(-c5ccc(C(F)(F)F)cc5)n4)C[C@@H]3C)ccc2s1 | 43 | Bioavailabiility [6]: 30%; half-life [7]: 65 h; AUC [8]: 1093 ng·h/mL; half-life [1]: 4 h; clearance [2]: 19.7 mL/min/kg; Plasma clearance [9]: 4.6 mL/min/kg; AUC ([3]; read-out: AUC): 253 ng·h/mL; bioavailability [4]: 29%
12 | Cc1nc2cc(OC[C@H](O)CN3CCN(Cc4nc(-c5ccc(Cl)cc5Cl)no4)CC3)ccc2s1 | 29 | –
13 | Cc1nc2cc(OC[C@H](O)CN3CCN(Cc4noc(-c5ccc(Cl)cc5Cl)n4)C[C@@H]3C)ccc2s1 (stereo in doubt; 32) | – | Activity ([5]; s9, 0.5 h, 0.5 h): 30%
14 | Cc1nc2cc(OC[C@H](O)CN3CCN(Cc4nc(-c5ccc(Cl)cc5)no4)CC3)ccc2s1 | 66 | –
15 | Cc1nc2cc(OC[C@H](O)CN3CCN(Cc4nc(-c5ccc(C(F)(F)F)cc5)no4)CC3)ccc2s1 | 72 | –
16 | Cc1nc2cc(OC[C@H](O)CN3CCN(Cc4noc(-c5ccc(Cl)c(Cl)c5)n4)CC3)ccc2s1 | 30 | –
17 | Cc1nc2cc(OC[C@H](O)CN3CCN(Cc4noc(-c5ccc(C(C)(C)C)cc5)n4)CC3)ccc2s1 | 18 | –
18 | Cc1nc2cc(OC[C@H](O)CN3CCN(Cc4nnc(-c5ccc(Cl)cc5)o4)CC3)ccc2s1 | 34 | –
19 | Cc1nc2cc(OC[C@H](O)CN3CCN(Cc4noc(-c5ccc(F)cc5)n4)CC3)ccc2s1 | 50 | –
20 | Cc1nc2cc(OC[C@H](O)CN3CCN(Cc4noc(-c5ccc(C(F)(F)F)cc5)n4)CC3)ccc2s1 | 74 | half-life [1]: 3.2 h; clearance [2]: 22.5 mL/min/kg; AUC ([3]; read-out: AUC): 282 ng·h/mL; half-life [10]: 13.6 h; bioavailability [4]: 38%; Bioavailabiility [11]: 93%; AUC [12]: 1776 ng·h/mL; Plasma clearance [13]: 12.2 mL/min/kg
21 | Cc1nc2cc(OC[C@H](O)CN3CCN(Cc4noc(-c5cccc(Cl)c5)n4)CC3)ccc2s1 | 38 | –
22 | Cc1nc2cc(OC[C@H](O)CN3CCN(Cc4noc(-c5ccc(Cl)cc5Cl)n4)C[C@@H]3C)ccc2s1 (stereo in doubt; 31) | 17 | –
23 | Cc1nc2cc(OC[C@H](O)CN3CCN(Cc4nc(-c5ccc(C(C)(C)C)cc5)no4)CC3)ccc2s1 | 39 | –
24 | Cc1nc2cc(OC[C@H](O)CN3CCN(Cc4coc(-c5ccc(C(F)(F)F)cc5)n4)CC3)ccc2s1 | 43 | –
25 | Cc1nc2cc(OC[C@H](O)CN3CCN(Cc4nc(-c5ccc(C(C)C)cc5)no4)CC3)ccc2s1 | 21 | –
26 | Cc1cccc(-c2nc(CN3CCN(C[C@@H](O)COc4ccc5sc(C)nc5c4)CC3)no2)c1 | 31 | –
27 | Cc1nc2cc(OC[C@H](O)CN3CCN(Cc4nnc(-c5ccc(C(F)(F)F)cc5)o4)CC3)ccc2s1 | 49 | –
28 | Cc1nc2cc(OC[C@H](O)CN3CCN(Cc4noc(-c5ccc(C#N)cc5)n4)CC3)ccc2s1 | 56 | –
